Compound activity deposited in PubChem BioAssay by Sanford-Burnham Center for Chemical Genomics.
An excerpt weighted towards active compounds, which were near 4.1% of everything screened.
CHOP UPR activ – apoptotic UPR (CHOP) activation; CHO-CHOP luciferase reporter, luminescence; percent of tunicamycin response over DMSO baseline; activation, % at 10 µM; 330,000 tested, 0.34% active; AID 449763;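 active means at 10 µM dose, activation of 40% or more, normalized to positive control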;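 further: 100% = tunicamycin at 10 µg/mL and 0% = DMSO alone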
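System: CHO CHOP reporter cells. Amount: 500 cells per well. Buffer or medium: F12 medium, 10% FBS. Compound dosing: one dose, 10 µM in 0.5% DMSO. Incubation: 6 h compound exposure at 37 °C after overnight seeding. Technique: Steady-Glo luciferase luminescence. Benchmarks: tunicamycin and DMSO controls.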
Apaf1 inhib – human Apaf-1 inhibition | 330,000 tested, 0.71% active | AID 489030 | reconstituted apoptosome caspase-3 activity, DEVD-Rh110 fluorescence | inhibition, % at 20 µM; active means inhibition of at least 40% at 20 µM;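 further: plate controls were DMSO wells for no effect and DEVD-CHO caspase inhibitor wells for full effect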
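System: reconstituted apoptosome with Apaf-1, cytochrome c, caspase-9, procaspase-3, dATP; Signal: Rh110 fluorescence intensity; Schedule: 30 min compound preincubation, 50 min activation, room temperature; Reagent: cytochrome c trigger plus (Z-DEVD)2-Rh110 caspase-3 substrate.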
UBC13 inh – inhibitors of human UBC13 polyubiquitin chain formation; TR-FRET; AID 485273; 330,000 tested, 0.47% active; inhibition, % at 20 µM; in the data active means inhibition above about 45%, passing the limit was not always enough
Target sequence (P61088 whole entry, looked up): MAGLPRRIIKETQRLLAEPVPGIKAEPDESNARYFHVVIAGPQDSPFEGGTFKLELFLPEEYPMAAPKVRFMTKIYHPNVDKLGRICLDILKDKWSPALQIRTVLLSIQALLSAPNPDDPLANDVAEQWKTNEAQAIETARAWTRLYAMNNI
XBP1 UPR activ – activators of adaptive arm of unfolded protein response (XBP1) | CHO-XBP1 luciferase reporter, IRE1-XBP1 UPR activation, luminescence; percent of tunicamycin response, DMSO as zero | activation, % at 20 µM | 330,000 tested, 0.33% active;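 active means versus positive control, 20 µM dose yields 30% or more activation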;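 further: 100% = tunicamycin at 10 µg/mL and 0% = DMSO only wells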
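Assay system: IRE1-XBP1 luciferase reporter CHO line. Input: 1000 cells/well. Buffer or medium: F12 with 10% serum. Doses: 20 µM, 1% DMSO. Times: overnight seeding at 37 °C, 6 h compound treatment at 37 °C. Technique: Steady-Glo luciferase glow luminescence, 10 min after reagent addition.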
Mdm2 MdmX PPI – inhibitors of human Mdm2/MdmX interaction; O15151+Q00987; SaOS-2 split-luciferase Mdm2/MdmX complementation, luminescence; inhibition, % at 8 µM; 330,000 tested, 3% active; AID 485346;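 active means inhibition of at least 50% at 8 µM in the primary screen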
Mdm2 MdmX conf – confirmation of human Mdm2/MdmX interaction inhibitors; shares compounds with Mdm2 MdmX PPI; AID 489028; Mdm2-MdmX binding, luminescent assay; inhibition, % at 8 µM; 10,000 tested, 55% active; in the data active means inhibition above about 40%
Full FLuc ctr – full-length luciferase inhibition in Mdm2/MdmX counter-screen | SaOS-2 full-length luciferase counterscreen, luminescence | 6,200 tested, 77% active | shares compounds with Mdm2 MdmX PPI | inhibition, % at 8 µM;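 active means mean inhibition at 8 µM reaching about 37%, which flags the compound as non-specific, limit read from the data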;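 further: p53-null SaOS-2 cells with luciferase driven by a doxycycline-inducible promoter; compound on cells about two nights before reading with doxycycline added after day one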
* = called active by the depositor; / = not tested or not shown.

SMILES	CHOP UPR activ	Apaf1 inhib	UBC13 inh	XBP1 UPR activ	Mdm2 MdmX PPI	Mdm2 MdmX conf	Full FLuc ctr
CCOC(=O)c1c(C)nc2sc(C(=O)Nc3ccc(OC)cc3)c(N)c2c1-c1ccc(OC)cc1	1	8	30	0	58*	56*	53*
O=c1[nH]c(/C=C/c2ccc(OC(F)F)cc2)nc2c1cnn2-c1ccccc1	1	-4	-6	3	66*	-1	/
CCO[C@H]1OC(C(=O)NCc2nc3ccccc3[nH]2)=C[C@@H](C2CC2)[C@@H]1CCCO	0	-3	-1	-1	53*	73*	69*
CCN1C(=O)/C(=C/C=C2/Sc3ccccc3N2CCO)SC1=S	0	-4	3	-2	70*	19	/
CCCCOc1ccc(N=Cc2cccs2)cc1	1	-14	-1	-1	7	/	/
O=[N+]([O-])c1cc([N+](=O)[O-])c(Oc2cncc(Cl)c2)cc1NC1CCCCCCC1	-1	11	-12	8	74*	40	83*
C/C(=N\Nc1nc(-c2ccccc2O)nc2ccccc12)c1ccccc1	2	0	-12	3	18	/	/
O=C(c1ccc(CS(=O)Cc2ccccc2Cl)o1)N1CCN(c2ccccn2)CC1 (stereo unspecified)	1	5	0	-10	6	/	/
Cc1cccc(C(=O)O/N=C(\N)c2cccc([N+](=O)[O-])c2)c1	3	-8	16	1	40	/	/
Cc1nc2ccccc2n1CC(=O)OCC(=O)NCCc1ccccc1	2	4	-1	-1	0	/	/
CCCCCCc1cc2cc(C(=O)Nc3ccccc3)c(=O)oc2cc1O	14	3	11	7	97*	61*	57*
Cc1sc(N/N=C/c2cccnc2)nc1-c1ccccc1	10	23	7	8	59*	62*	74*
CC1(C)NC(=O)N(CC(O)CN(c2ccccc2)S(=O)(=O)c2ccccc2[N+](=O)[O-])C1=O (stereo unspecified)	0	2	3	0	19	/	/
O=C1CN(S(=O)(=O)c2cccc(Br)c2)CCN1	1	11	0	1	11	/	/
COc1ccccc1-[n+]1c(C)cc(/C=C2\Sc3ccccc3N2C)cc1C	13	5	-58	2	82*	89*	59*
CC(=O)O[C@]1(C(C)=O)CCC2C3C=C(C)C4=CC(=O)CC[C@]4(C)C3CC[C@@]21C (stereo partly specified)	3	20	-4	-2	-6	/	/
COc1ccc(NC(=O)C(=O)NCCC2CCCCN2S(=O)(=O)c2ccccc2)cc1 (stereo unspecified)	0	5	4	-3	55*	79*	56*
OCCNc1nc(Nc2cccc(O)c2)nc2ccccc12	0	-15	29	15	20	/	/
Cc1cc(C)n2nc(N)c(N=Nc3ccc(Cl)cc3)c2n1	3	10	-23	1	-11	/	/
Cc1ccc([N+](=O)[O-])cc1S(=O)(=O)Nc1cccc(S(=O)(=O)NC2=NCCC2)c1	1	-1	-12	-2	19	/	/
CCOc1cc(S(=O)(=O)NCCCn2ccnc2)ccc1Cl	-1	-6	9	-3	20	/	/
COc1ccc(N(C)S(=O)(=O)c2cccc(C(=O)NC3CCCC(C)C3C)c2)cc1 (stereo unspecified)	0	22	-3	0	17	/	/
CCCCn1c(=N)n(CC(=O)c2ccc(OC)cc2)c2ccccc21	-1	-5	19	-3	79*	44*	48*
CC(=O)O[C@@H]1C[C@H]2C(C)(C)C(=O)C=C[C@]2(C)[C@H]2CC[C@@]3(C)[C@H](c4ccoc4)OC(=O)[C@H]4O[C@]43[C@@]21C	1	20	-2	0	98*	71*	34
O=C(CSc1nnc(-c2ccncc2)o1)N1CCCC1	0	-10	-1	-1	9	/	/
SMILES	CHOP UPR activ	Apaf1 inhib	UBC13 inh	XBP1 UPR activ	Mdm2 MdmX PPI	Mdm2 MdmX conf	Full FLuc ctr
Cc1c(O)cccc1C(=O)N[C@@H](CSc1ccccc1)[C@H](O)CN1C[C@H]2CCCC[C@H]2C[C@H]1C(=O)NC(C)(C)C	14	28	-11	4	56*	18	/
O=C(O)c1cccc(-c2ccc(/C=N/NC(=O)c3cccnc3)o2)c1	3	-10	5	0	28	/	/
CC(C)(C)[C@H]1C=C(C(=O)NCc2nc3ccccc3[nH]2)O[C@@H](OCc2ccc(CO)cc2)C1	1	27	-6	-2	53*	54*	93*
CCn1c(SCC(=O)Nc2nc(-c3ccccc3)cs2)nc2c1c(=O)n(C)c(=O)n2C	1	5	-2	3	64*	8	/
CCOc1ccc(CN2CCC(C(=O)Nc3cccc(-c4ccn[nH]4)c3)CC2)cc1Cl	4	3	14	-5	61*	0	/
COc1cc(-c2onc3ccc(Br)cc23)cc(OC)c1OC	-1	23	-8	-2	50*	52*	60*
